Laboratory results taken from ChEMBL document CHEMBL4828745, “Discovery and Structure-Activity Relationships of Quinazolinone-2-carboxamide Derivatives as Novel Orally Efficacious Antimalarials” (J Med Chem, 2021).

How the values were obtained:
[1] = biological target: T1, Interstitial collagenase (Homo sapiens) (UniProt P03956); assay: Inhibition of human MMP1 assessed as fluorescence intensity using DNP-Pro-Cha-Gly-Cys(Me)-His-Ala-Lys(n-Me-Abz)-NH2 as substrate at 10 uM incubated for 20 mins relative to control
T1 sequence (whole entry): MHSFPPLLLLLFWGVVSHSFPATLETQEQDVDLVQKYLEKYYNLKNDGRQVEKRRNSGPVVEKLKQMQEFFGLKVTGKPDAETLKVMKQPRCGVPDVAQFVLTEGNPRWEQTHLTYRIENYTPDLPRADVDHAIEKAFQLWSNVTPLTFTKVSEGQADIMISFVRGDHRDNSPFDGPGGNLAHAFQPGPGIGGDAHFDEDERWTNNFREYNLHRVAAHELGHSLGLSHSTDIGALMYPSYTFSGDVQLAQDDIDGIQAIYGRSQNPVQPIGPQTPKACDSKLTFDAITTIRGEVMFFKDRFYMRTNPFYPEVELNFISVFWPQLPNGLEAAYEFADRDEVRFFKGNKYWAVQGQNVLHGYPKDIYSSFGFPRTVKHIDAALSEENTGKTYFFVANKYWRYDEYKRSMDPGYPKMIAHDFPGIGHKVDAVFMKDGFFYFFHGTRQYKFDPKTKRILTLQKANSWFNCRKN

[2] = biological target: Matrix metalloproteinase-14 (Homo sapiens) (UniProt P50281); assay: Inhibition of human MMP14 assessed as fluorescence intensity using Mca-Pro-Leu-Ala-Cys(p-OmeBz)-Trp-Ala-Arg(Dpa)-NH2 as substrate at 10 uM incubated for 60 mins relative to control
[3] = AUC (0 to infinity) in Sprague-Dawley rat at 1 mg/kg, iv by LC-MS analysis; type: ADME, organism-based; set-up: route intravenous, time infinity, dose 1 mg/kg; details: in vivo
How it was run: (§1)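 Male Sprague Dawley rats (n = 3) dosed IV at 1 mg/kg with the Na·4H2O salt in 50% DMA/50% PEG400. Plasma concentration–time profiles were obtained, and non-compartmental parameters are given as mean ± SD.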

[4] = AUC (0 to infinity) in Sprague-Dawley rat at 5.6 mg/kg, po by LC-MS analysis; type: ADME, organism-based; set-up: time infinity, route oral, dose 5.6 mg/kg; details: in vivo
How it was run: (§2)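 Male Sprague Dawley rats (n = 3) dosed orally at 5.6 mg/kg with the Na·4H2O salt suspended in 0.5% methyl cellulose in water. Plasma was sampled over time. Bioavailability was taken relative to the 1 mg/kg IV arm.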

[5] = Oral bioavailability in Sprague-Dawley rat at 5.6 mg/kg by LC-MS analysis; type: ADME, organism-based; details: in vivo; how it was run: as §2
[6] = Cmax in Sprague-Dawley rat at 5.6 mg/kg, po by LC-MS analysis; type: ADME, organism-based; set-up: route oral, dose 5.6 mg/kg; details: in vivo; how it was run: as §2
[7] = Tmax in Sprague-Dawley rat at 5.6 mg/kg, po by LC-MS analysis; type: ADME, organism-based; details: in vivo; how it was run: as §2
[8] = Half life in Sprague-Dawley rat at 1 mg/kg, iv by LC-MS analysis; type: ADME, organism-based; details: in vivo; how it was run: as §1
[9] = Half life in Sprague-Dawley rat at 5.6 mg/kg, po by LC-MS analysis; type: ADME, organism-based; details: in vivo; how it was run: as §2
[10] = Plasma clearance in Sprague-Dawley rat at 1 mg/kg, iv by LC-MS analysis; type: ADME, organism-based; how it was run: as §1
[11] = Volume of distribution at steady state in Sprague-Dawley rat plasma at 1 mg/kg, iv by LC-MS analysis; type: ADME, organism-based; details: read-out: Vdss; how it was run: as §1
[12] = AUC (0 to infinity) in Swiss outbred mouse at 0.95 mg/kg, iv by LC-MS analysis; type: ADME, organism-based; set-up: route intravenous, time infinity, dose 0.95 mg/kg; details: in vivo
[13] = Plasma clearance in Swiss outbred mouse at 0.95 mg/kg, iv by LC-MS analysis; type: ADME, organism-based
[14] = Clearance in Swiss outbred mouse blood at 0.95 mg/kg, iv by LC-MS analysis; type: ADME, organism-based

Structure (SMILES) | inhibition [1] | inhibition [2] | AUC(0-inf) [3] | AUC(0-inf) [4] | bioavailability [5] | Cmax [6] | Tmax [7] | half-life [8] | half-life [9] | clearance [10] | Vd [11] | AUC(0-inf) [12] | clearance [13] | clearance [14]
CCc1cccc(CNC(=O)c2nc3cccc(COCc4ccc(C(=O)O)cc4)c3c(=O)[nH]2)c1 | 11.3% | 10.8% |  |  |  |  |  |  |  |  |  |  |  | 
CCc1cccc(CNC(=O)c2nc3cccc(COCc4ccc(C(=O)[O-])cc4)c3c(=O)[nH]2)c1.O.O.O.O.[Na+] |  |  | 3.7 µM·h | 6.9 µM·h | 34% | 1700 nM | 0.5 h | 5.3 h | 3.2 h | 9.5 mL/min/kg | 0.88 L/kg | 1.1 µM·h | 31 mL/min/kg | 57 mL/min/kg
